Where a chain is given by its changes, count along the chain named.
Columns and labels:
DC-SIGN ECD = target: T1, DC-SIGN ECD (Homo sapiens, UniProt Q9NNX6); assay: Plate-based horseradish peroxidase; assay type: biochemical
T1 sequence (Q9NNX6 64-404): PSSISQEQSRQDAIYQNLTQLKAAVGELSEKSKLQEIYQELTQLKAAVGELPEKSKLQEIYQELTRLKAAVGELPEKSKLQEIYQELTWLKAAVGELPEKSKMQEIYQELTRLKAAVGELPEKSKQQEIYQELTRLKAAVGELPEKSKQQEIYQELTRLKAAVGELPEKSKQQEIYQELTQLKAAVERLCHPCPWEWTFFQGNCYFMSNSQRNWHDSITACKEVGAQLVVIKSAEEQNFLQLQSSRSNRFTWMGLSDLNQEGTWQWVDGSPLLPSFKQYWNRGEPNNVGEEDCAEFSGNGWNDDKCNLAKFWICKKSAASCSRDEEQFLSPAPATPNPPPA
Summary of the method: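 Purified DC-SIGN extracellular domain immobilized on plates. Incubated overnight at 4 °C or room temperature with test compound at 0.5 mM for the screen, or at a concentration series for dose-response (overnight, RT, or varied incubation times). After washing, HRP added; it binds via its own glycans. Bound HRP read by peroxidase activity relative to DMSO control. Hit cutoff ≥50% change. EDTA, mannan and mannose used as controls. Mean of three biological replicates.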

DC-SIGN CRD wild type = target: T2, DC-SIGN CRD wild type (Homo sapiens, UniProt Q9NNX6); assay: Dynamic light scattering of modified protein; conditions: protein-compound ratios up to 1:10
T2 sequence (Q9NNX6 253-404): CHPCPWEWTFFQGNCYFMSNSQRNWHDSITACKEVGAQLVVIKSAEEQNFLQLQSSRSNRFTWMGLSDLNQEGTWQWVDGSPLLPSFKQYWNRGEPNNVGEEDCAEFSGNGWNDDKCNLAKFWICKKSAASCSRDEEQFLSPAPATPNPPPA

DC-SIGN CRD M270F = target: T3, DC-SIGN CRD M270F (Homo sapiens, UniProt Q9NNX6, M270F); assay: Dynamic light scattering of modified protein, M270F mutant; conditions: secondary site blocked
T3 sequence (Q9NNX6 253-404 M270F): T2 sequence (Q9NNX6 253-404) with M18F

DC-SIGN CRD = target: T4, DC-SIGN CRD (Homo sapiens, UniProt Q9NNX6); assay: Grating-coupled interferometry; assay type: binding; conditions: mannose-PEG3 sensor; for EC50: EC50, GCI binding response, overnight incubation at RT
T4 sequence (Q9NNX6 253-404): T2 sequence (Q9NNX6 253-404)

DC-SIGN ECD K295R = target: T5, DC-SIGN ECD K295R (Homo sapiens, UniProt Q9NNX6, K295R); assay: HRP binding assay with Lys mutant K295R; assay type: biochemical
T5 sequence (Q9NNX6 64-404 K295R): T1 sequence (Q9NNX6 64-404) with K232R

DC-SIGN ECD K373R = target: T6, DC-SIGN ECD K373R (Homo sapiens, UniProt Q9NNX6, K373R); assay: HRP binding assay with Lys mutant K373R; assay type: biochemical
T6 sequence (Q9NNX6 64-404 K373R): T1 sequence (Q9NNX6 64-404) with K310R

DC-SIGN ECD K340R = target: T7, DC-SIGN ECD K340R (Homo sapiens, UniProt Q9NNX6, K340R); assay: HRP binding assay with Lys mutant K340R; assay type: biochemical
T7 sequence (Q9NNX6 64-404 K340R): T1 sequence (Q9NNX6 64-404) with K277R

| screening outcome, activity change compared to the DMSO control (DC-SIGN ECD; 0.5 mM compound, overnight, cutoff ∼50% activity change) | EC50 (DC-SIGN ECD) | change of protein hydrodynamic size upon modification (DLS) (DC-SIGN CRD wild type) | change of protein hydrodynamic size upon modification (DLS) (DC-SIGN CRD M270F) | EC50 (DC-SIGN CRD) | activity (EC50) on mutant compared to the wild type, HRP assay (DC-SIGN ECD K295R) | activity (EC50) on mutant compared to the wild type, HRP assay (DC-SIGN ECD K373R) | activity (EC50) on mutant compared to the wild type, HRP assay (DC-SIGN ECD K340R) | IC50 (DC-SIGN ECD) | time dependency of dose-response after varying incubation times, HRP assay (DC-SIGN ECD; reaction quenched at different time points) | Hill slope (nH), GCI (DC-SIGN CRD) | Structure (SMILES) |
| --- | --- | --- | --- | --- | --- | --- | --- | --- | --- | --- | --- |
| potential inhibitor | – | – | – | – | – | – | – | – | – | – | O=Cc1cc2ccccc2cc1C=O [Compound 30, naphthalene‐2,3‐dicarbaldehyde] |
| – | 30 µM | induces oligomerization | lack of oligomerization | 200 µM | No change in EC50 | No change in EC50 | No change in EC50 | – | – | – | O=C(ON1C(=O)CCC1=O)c1cc(C(F)(F)F)cc(C(F)(F)F)c1 [Compound 11, 2,5-dioxopyrrolidin-1-yl 3,5-bis(trifluoromethyl)benzoate] |
| – | – | – | – | – | – | – | – | 11.4 mM | – | – | OC[C@H]1OC(O)[C@@H](O)[C@@H](O)[C@@H]1O (stereo partly shown) [mannose, reference compound] |
| – | – | no increase in size | – | 100 µM | EC50s similar to that of the wild type | drastically reduced activity | EC50s similar to that of the wild type | – | clear time dependency | ≈ 1 | COc1c(Nc2cc(C(F)(F)F)cc(C(F)(F)F)c2)c(=O)c1=O [Compound 33, 3-((3,5-bis(trifluoromethyl)phenyl)amino)-4-methoxycyclobut-3-ene-1,2-dione] |

From paper PMC12811664 (Angewandte Chemie (International Ed. in English), 2025)
